Results collected from several papers.
pEC50, pIC50: −log10 of the molar value. Values after ≈ are worked out from the molar mass of the structure shown.

Cc1ncc([N+](=O)[O-])n1CCO  MIC (Lacticaseibacillus casei; microbial growth, agar dilution; 48 h): > 16 µg/mL
CC(C)(C)C1=CC(=NNc2ccc(C#N)cc2)C=C(C(C)(C)C)C1=O  pIC50 (Toxoplasma gondii; parasite growth, fluorescence; 5 days, intracellular): 5.42
CCN(CC)CCNC(=O)c1c(C)[nH]c(/C=C2\C(=O)Nc3ccc(F)cc32)c1C  inhibition (ZR75; cell growth or viability; 30 µM): 90.7%
NC(=O)c1cccnc1  pEC50 (tissue relaxation, agonist; rat): ~3.00
Cc1ccc(C(CS(=O)(=O)c2ccccc2)=NNC2=NC(=O)C(=NNc3ccccc3)S2)cc1  viability (WM 266-4; cell growth or viability, MTT; 25 µM, 48 h): 41.2%
C[C@@H](c1ncncc1F)[C@](O)(Cn1cncn1)c1ccc(F)cc1F  pIC50 (Acanthamoeba castellanii; parasite growth, resazurin; 96 h): 5.57
COc1ccc(-c2nc(NN=C3C(=O)Nc4ccccc43)c3ccccc3n2)cc1OC  inhibition (ZR75; cell growth or viability; 30 µM): 54.9%
Cc1ccc(C(CS(=O)(=O)c2ccccc2)=NNc2nc(C)c(N=Nc3cccc(C)c3)s2)cc1  viability (WM 266-4; cell growth or viability, MTT; 6.3 µM, 48 h): 46.7%
Nc1ccc(S(=O)(=O)Nc2ncccn2)cc1  pIC50 (Toxoplasma gondii; parasite growth; human Fibroblast; intracellular): 4.56
Cc1ccc(C(CS(=O)(=O)c2ccccc2)=NN=C2N=C(c3ccc(Br)cc3)CS2)cc1  viability (WM 266-4; cell growth or viability, MTT; 100 µM, 48 h): 31.7%
COc1cc2ncnc(NN=C3C(=O)Nc4ccc(F)cc43)c2cc1OC  inhibition (ZR75; cell growth or viability; 10 µM): 19.2%
NC(=S)NN=C(CS(=O)(=O)c1ccccc1)c1ccc(F)cc1  viability (WM 266-4; cell growth or viability, MTT; 25 µM, 48 h): 31.3%
O=c1[nH]c(NCc2ccc(Cl)c(Cl)c2)nc2ncn(CCN3CCOCC3)c12  MIC (Lacticaseibacillus casei; microbial growth, agar dilution; 48 h): 16 µg/mL (≈ 37.8 µM)
